Results taken from PubChem BioAssay.
Active and inactive are the calls of the source.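 How the source made its calls, unless noted: active means NADPH fluorescence slope more negative than the mean of all samples by about 3 SD, 99.7% confidence; inactive means the rest.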

Legend:
[1] = inhibitors of TNFa-induced NFkB p65 translocation, primary screen, imaging, HUVEC, MLSMR starter and 10KST1 sets (AID 438;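 active means inhibition above 20% together with a positive visual image hit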;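 further: compound added about 3h40 before a 20 min TNFalpha stimulation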;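 on inhibition: signal is the nuclear over cytoplasmic p65 intensity ratio per well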); conditions: HUVEC TNFa-induced p65 nuclear translocation; cell count: measured here: nuclei count (cytotoxicity indicator), at 2.08 µM; inhibition: at 2 µM, stronger effect = higher value, 0% TNFa-plus-vehicle, 100% no-TNFa wells
[2] = inhibitors of mutant huntingtin aggregation, primary screen, imaging, exon1htt(103Q)mCFP cells, high-content imaging (AID 483;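 active means visual image review flags a hit and inhibition of aggregation exceeds 20%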;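 further: compound exposure lasted 3 days before fixation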;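 on nuclei count: percent of the per-plate median nuclei count of sample wells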); conditions: exon1htt(103Q)mCFP cell line, aggregate imaging, at 2 µM; inhibition of aggregation: stronger effect = higher value; nuclei count: measured here: cell count, toxicity
[3] = inhibitors of E-selectin induction by TNFa, primary screen, imaging, HUVEC, immunofluorescence, MLSMR starter and 10KST1 sets (AID 487;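 active means visually confirmed hit in the image check and inhibition above 20%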;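 on inhibition: signal is fraction of cell area covered by stained E-selectin grains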;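 on nuclei count: 100% = median nuclei count of all wells on the same plate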); conditions: HUVEC TNFalpha-induced E-selectin immunofluorescence imaging, at 2 µM; inhibition: stronger effect = higher value; nuclei count: measured here: cell number, toxicity
[4] = target: Voltage-gated potassium channel subunit beta-2 (Rattus norvegicus) (UniProt P62483); experiment: KvBeta enzyme negative modulators, primary screen, biochemical, NADPH fluorescence (AID 622;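 active means fluorescence slope higher than the sample average by over 3 SD, cut at about -0.22 in these data, passing the limit was not always enough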;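 further: slope of raw intensity against log time taken from 70 to 1610 s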); conditions: recombinant KvBeta, 4-cyanobenzaldehyde reduction, at 10 µM, stronger effect = higher value
Voltage-gated potassium channel subunit beta-2 (Rattus norvegicus), sequence (P62483 whole entry, looked up): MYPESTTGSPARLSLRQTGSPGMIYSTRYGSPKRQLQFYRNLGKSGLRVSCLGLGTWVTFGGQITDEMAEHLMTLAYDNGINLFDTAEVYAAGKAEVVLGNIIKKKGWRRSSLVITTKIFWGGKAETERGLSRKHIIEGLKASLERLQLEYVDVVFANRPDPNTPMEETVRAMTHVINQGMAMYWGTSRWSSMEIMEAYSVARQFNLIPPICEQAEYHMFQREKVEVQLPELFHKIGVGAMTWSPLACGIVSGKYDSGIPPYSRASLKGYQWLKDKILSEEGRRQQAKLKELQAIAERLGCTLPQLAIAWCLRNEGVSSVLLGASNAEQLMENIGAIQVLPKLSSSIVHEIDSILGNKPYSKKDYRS

[5] = target: Voltage-gated potassium channel subunit beta-2 (Rattus norvegicus) (UniProt P62483); experiment: KvBeta positive modulators, primary screen, biochemical, NADPH fluorescence (AID 623); conditions: Recombinant KvBeta, NADPH fluorescence decrease slope, 10 min; at 10 µM; stronger effect = lower value;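 further: fluorescence intensity change per second fitted from 20 to 320 s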
[6] = target: Muscarinic acetylcholine receptor M4 (Homo sapiens) (UniProt P08173); experiment: compounds altering M4/GIRK thallium flux, either direction, primary screen, M4 allosteric agonist project, cell-based, HEK293 M4/GIRK, BTC-AM (AID 625;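 active means fluorescence slope after compound addition differing from the mean of all tested samples at 99.7% confidence, mostly higher but some lower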;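 further: thallium influx through GIRK channels coupled to M4 in HEK293 cells with BTC-AM dye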); conditions: at 10 µM, actives lie on both sides
Muscarinic acetylcholine receptor M4 (Homo sapiens), sequence (P08173 whole entry, looked up): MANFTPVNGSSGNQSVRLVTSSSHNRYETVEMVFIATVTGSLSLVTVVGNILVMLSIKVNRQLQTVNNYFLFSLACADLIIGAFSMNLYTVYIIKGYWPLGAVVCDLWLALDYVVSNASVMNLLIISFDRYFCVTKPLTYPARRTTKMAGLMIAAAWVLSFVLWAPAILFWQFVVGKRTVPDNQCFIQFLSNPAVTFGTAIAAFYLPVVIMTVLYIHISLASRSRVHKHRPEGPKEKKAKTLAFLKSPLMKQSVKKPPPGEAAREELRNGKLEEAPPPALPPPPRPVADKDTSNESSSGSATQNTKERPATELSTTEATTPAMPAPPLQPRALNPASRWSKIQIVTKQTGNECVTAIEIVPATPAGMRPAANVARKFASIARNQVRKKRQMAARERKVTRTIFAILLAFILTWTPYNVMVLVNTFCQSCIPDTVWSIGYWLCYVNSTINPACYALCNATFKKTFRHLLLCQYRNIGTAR
In short: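 Material – HEK293 cells with M4 receptor and GIRK channels · Buffer or medium – pH 7.3 thallium assay buffer · Doses – one dose, 10 µM final · Timing – cells overnight at 37 °C, BTC-AM loading 1 h, reads 2 min total · Measured by – kinetic fluorescence with BTC-AM dye · Controls – carbachol and DMSO controls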

[7] = inhibitors of Sendai virus-induced IRF3 signaling, primary screen, TLR/RLR signaling modifier project, cell-based, Sendai virus stimulus, luciferase, 10K MLSCN set (AID 602276;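 active means inhibition at or above 50% at 10 µM; inactive means inhibition below 50%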;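 further: firefly luciferase from ISG56 promoter only with Renilla not read in this screen; 0% = Sendai virus plus DMSO and 100% = medium plus DMSO without virus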); conditions: HEK293 RL24 IRF3 luciferase reporter, at 10 µM, stronger effect = higher value
[8] = inhibitors of poly I:C-induced TLR3 signaling, primary screen, cell-based, poly I:C stimulus, luciferase, 10K MLSCN set (AID 602277;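 active means inhibition of the reporter signal at or above 50%; inactive means inhibition below 50%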); conditions: HEK293-TLR3 RL24 IRF3 luciferase reporter, at 10 µM, stronger effect = higher value

CCOC(=O)CCC(=O)c1c(C)oc2ccc(OC)cc12
cell count [1]: 447
inhibition [1]: -6.3% (inactive)
inhibition of aggregation [2]: 4.8% (inactive)
nuclei count [2]: 98.5%
inhibition [3]: 46.7% (inactive)
nuclei count [3]: 118%
fluorescence slope [4]: -0.583 (inactive)
NADPH fluorescence slope [5]: 4e-05 (inactive)
fluorescence slope [6]: 0.00919 (inactive)
inhibition [7]: -14.6% (inactive)
inhibition [8]: -30.6% (inactive)

Cc1cc(NS(=O)(=O)c2ccccc2)n(-c2ccccc2)n1
cell count [1]: 395
inhibition [1]: 10.8% (inactive)
inhibition of aggregation [2]: -18.2% (inactive)
nuclei count [2]: 94.7%
inhibition [3]: -59.1% (inactive)
nuclei count [3]: 106%
fluorescence slope [4]: -0.544 (inactive)
NADPH fluorescence slope [5]: -4.8e-05 (inactive)
fluorescence slope [6]: 0.00508 (inactive)
inhibition [7]: -0.656% (inactive)
inhibition [8]: 28% (inactive)

O=S(=O)(NCCc1csc(-c2ccccc2)n1)c1ccc2c(c1)OCCO2
cell count [1]: 363
inhibition [1]: -13.3% (inactive)
inhibition of aggregation [2]: 2.9% (inactive)
nuclei count [2]: 108%
inhibition [3]: 29.5% (inactive)
nuclei count [3]: 76.2%
fluorescence slope [4]: -0.622 (inactive)
NADPH fluorescence slope [5]: 1e-06 (inactive)
fluorescence slope [6]: 0.00312 (inactive)
inhibition [7]: 14.6% (inactive)
inhibition [8]: 9.91% (inactive)

ON1C2CCCCC2N(O)C1c1c(F)c(F)c(F)c(F)c1F (configuration not stated)
cell count [1]: 431
inhibition [1]: 4.1% (inactive)
inhibition of aggregation [2]: -6.9% (inactive)
nuclei count [2]: 105%
inhibition [3]: -53.7% (inactive)
nuclei count [3]: 102%
fluorescence slope [4]: -0.546 (inactive)
NADPH fluorescence slope [5]: -2.9e-05 (inactive)
fluorescence slope [6]: 0.00415 (inactive)
inhibition [7]: 15.7% (inactive)
inhibition [8]: 22% (inactive)

COc1ccccc1-n1nnnc1SCc1ccccc1
cell count [1]: 211
inhibition [1]: -1.5% (inactive)
inhibition of aggregation [2]: 6.5% (inactive)
nuclei count [2]: 108%
inhibition [3]: -25.5% (inactive)
nuclei count [3]: 92.6%
fluorescence slope [4]: -0.51 (inactive)
NADPH fluorescence slope [5]: -2.7e-05 (inactive)
fluorescence slope [6]: 0.00333 (inactive)
inhibition [7]: 13% (inactive)
inhibition [8]: 16.5% (inactive)

CS(=O)(=O)Nc1ccc(S(=O)(=O)Nc2nccs2)cc1
cell count [1]: 418
inhibition [1]: 5.4% (inactive)
inhibition of aggregation [2]: -6.9% (inactive)
nuclei count [2]: 112%
inhibition [3]: -42.5% (inactive)
nuclei count [3]: 87.9%
fluorescence slope [4]: -0.399 (inactive)
NADPH fluorescence slope [5]: 7.8e-05 (inactive)
fluorescence slope [6]: 0.00758 (inactive)
inhibition [7]: 9.08% (inactive)
inhibition [8]: 14.5% (inactive)

O=C1CC(c2ccco2)=Nc2ccccc2N1
cell count [1]: 195
inhibition [1]: -13.4% (inactive)
inhibition of aggregation [2]: 7.9% (inactive)
nuclei count [2]: 78.3%
inhibition [3]: 9.4% (inactive)
nuclei count [3]: 84.6%
fluorescence slope [4]: -0.573 (inactive)
NADPH fluorescence slope [5]: 1.4e-05 (inactive)
fluorescence slope [6]: 0.00527 (inactive)
inhibition [7]: -1.5% (inactive)
inhibition [8]: -5.46% (inactive)

CCCc1[nH]nc2c1C(c1cccc(OC(=O)c3ccco3)c1)C(C#N)=C(N)O2 (configuration not stated)
cell count [1]: 687
inhibition [1]: -27.1% (inactive)
inhibition of aggregation [2]: -11.9% (inactive)
nuclei count [2]: 105%
inhibition [3]: 35.2% (inactive)
nuclei count [3]: 96.7%
fluorescence slope [4]: -0.471 (inactive)
NADPH fluorescence slope [5]: -8.2e-06 (inactive)
fluorescence slope [6]: 0.00951 (inactive)
inhibition [7]: 9.57% (inactive)
inhibition [8]: 18% (inactive)

Cn1cccc1C1NC(=O)c2c(sc3c2CCC(C(C)(C)C)C3)N1 (configuration not stated)
cell count [1]: 495
inhibition [1]: 1.7% (inactive)
inhibition of aggregation [2]: -10.6% (inactive)
nuclei count [2]: 93%
inhibition [3]: -107% (inactive)
nuclei count [3]: 127%
fluorescence slope [4]: -0.19 (inactive)
NADPH fluorescence slope [5]: -1.5e-05 (inactive)
fluorescence slope [6]: 0.00584 (inactive)
inhibition [7]: -3.95% (inactive)
inhibition [8]: -48.7% (inactive)

O=C(CP(=O)(CO)CO)c1ccc(Cl)cc1
cell count [1]: 863
inhibition [1]: -2.9% (inactive)
inhibition of aggregation [2]: 18.9% (inactive)
nuclei count [2]: 119%
inhibition [3]: 2.9% (inactive)
nuclei count [3]: 126%
fluorescence slope [4]: -0.536 (inactive)
NADPH fluorescence slope [5]: 4.7e-05 (inactive)
fluorescence slope [6]: 0.00425 (inactive)
inhibition [7]: 3.99% (inactive)
inhibition [8]: 14.2% (inactive)

CC1CCN(C(=O)c2ccc(C(=O)N3CCC(C)CC3)cc2)CC1
cell count [1]: 348
inhibition [1]: 4.7% (inactive)
inhibition of aggregation [2]: 2.4% (inactive)
nuclei count [2]: 95.8%
inhibition [3]: 33.2% (inactive)
nuclei count [3]: 76.8%
fluorescence slope [4]: -0.459 (inactive)
NADPH fluorescence slope [5]: -3e-05 (inactive)
fluorescence slope [6]: 0.00464 (inactive)
inhibition [7]: 12.9% (inactive)
inhibition [8]: 12.8% (inactive)

CCOC(=O)N1CCN(CC(=O)Nc2c(C(=O)OC)[nH]c3cccc(Cl)c23)CC1
cell count [1]: 556
inhibition [1]: -15.5% (inactive)
inhibition of aggregation [2]: -5.4% (inactive)
nuclei count [2]: 96.1%
inhibition [3]: -23.3% (inactive)
nuclei count [3]: 94%
fluorescence slope [4]: -0.214 (inactive)
NADPH fluorescence slope [5]: -2.3e-05 (inactive)
fluorescence slope [6]: 0.00534 (inactive)
inhibition [7]: 20% (inactive)
inhibition [8]: -2.65% (inactive)
